Test results: ChEMBL document CHEMBL1629636, “In vitro susceptibility of Borrelia spielmanii to antimicrobial agents commonly used for treatment of Lyme disease” (2009)
≈ marks a conversion by molar mass, not a printed value.

Experiments:
Type in all cases: functional
Borrelia spielmanii [1] = assay: Antimicrobial activity against Borrelia spielmanii isolate PMew after 72 hrs by colorimetric assay; settings: Borreliella spielmanii
Procedure, shortened: (§1)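 Tested in microtiter trays preloaded with lyophilized antibiotics; clinical isolates were low-passage (10 to 20 passages). MIC was read by colorimetric assay after 72 h. MBC was defined as 100% killing in liquid medium at 72 h: aliquots from vials showing no growth were diluted 1:1,000 in BSK and checked for regrowth after 3 weeks of subculture. Values are medians of three independent experiments on separate days.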

Borrelia spielmanii [2] = assay: Antimicrobial activity against Borrelia spielmanii isolate PSig2 after 72 hrs by colorimetric assay; settings: Borreliella spielmanii, isolate PSig2, 72 h; procedure, shortened: as §1
Borrelia spielmanii [3] = assay: Antimicrobial activity against Borrelia spielmanii isolate PC-Eq17 after 72 hrs by colorimetric assay; settings: Borreliella spielmanii, isolate PC-Eq17, 72 h; procedure, shortened: as §1
Borrelia spielmanii [4] = assay: Antimicrobial activity against Borrelia spielmanii isolate PHap after 72 hrs by colorimetric assay; settings: Borreliella spielmanii; procedure, shortened: as §1
Borrelia spielmanii [5] = assay: Antimicrobial activity against Borrelia spielmanii isolate PJes after 72 hrs by colorimetric assay; settings: Borreliella spielmanii; procedure, shortened: as §1
Borrelia spielmanii [6] = assay: Antimicrobial activity against Borrelia spielmanii isolate PAnz after 72 hrs by colorimetric assay; settings: Borreliella spielmanii; procedure, shortened: as §1
Borrelia spielmanii [7] = assay: Antimicrobial activity against Borrelia spielmanii isolate PMai after 72 hrs by colorimetric assay; settings: Borreliella spielmanii; procedure, shortened: as §1
[8] = Antimicrobial activity against Borrelia spielmanii A14S after 72 hrs by colorimetric assay; settings: Borreliella spielmanii
Procedure, shortened: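 Low-passage isolates (10 to 20 passages) grown in BSK medium were tested in microtiter trays precoated with lyophilized antimicrobials. MIC was read colorimetrically after 72 h. Independent experiments were run on three different days, and the MIC reported is the median of the three.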

Borrelia spielmanii [9] = assay: Antimicrobial activity against Borrelia spielmanii isolate TIsar2 after 72 hrs by colorimetric assay; settings: Borreliella spielmanii, isolate TIsar2, 72 h; procedure, shortened: as §1
Borrelia spielmanii [10] = assay: Antimicrobial activity against Borrelia spielmanii isolate TIsar3 after 72 hrs by colorimetric assay; settings: Borreliella spielmanii, isolate TIsar3, 72 h; procedure, shortened: as §1
[11] = Antimicrobial activity against Borrelia burgdorferi B31 after 72 hrs by colorimetric assay; settings: Borreliella burgdorferi; procedure, shortened: as §1
Borrelia burgdorferi = assay: Antimicrobial activity against Borrelia burgdorferi isolate LW2 after 72 hrs by colorimetric assay; settings: Borreliella burgdorferi, isolate LW2, 72 h; procedure, shortened: as §1
Borrelia afzelii [12] = assay: Antimicrobial activity against Borrelia afzelii isolate FEM1 after 72 hrs by colorimetric assay; settings: Borreliella afzelii, isolate FEM1, 72 h; procedure, shortened: as §1
Borrelia afzelii [13] = assay: Antimicrobial activity against Borrelia afzelii isolate G600 after 72 hrs by colorimetric assay; settings: Borreliella afzelii, isolate G600, 72 h; procedure, shortened: as §1
Borrelia afzelii [14] = assay: Antimicrobial activity against Borrelia afzelii isolate G1039 after 72 hrs by colorimetric assay; settings: Borreliella afzelii, isolate G1039, 72 h; procedure, shortened: as §1
Borrelia garinii [15] = assay: Antimicrobial activity against Borrelia garinii isolate PSth after 72 hrs by colorimetric assay; settings: Borreliella garinii; procedure, shortened: as §1
Borrelia garinii [16] = assay: Antimicrobial activity against Borrelia garinii isolate M2094 after 72 hrs by colorimetric assay; settings: Borreliella garinii, isolate M2094, 72 h; procedure, shortened: as §1
Borrelia garinii [17] = assay: Antimicrobial activity against Borrelia garinii isolate G1 after 72 hrs by colorimetric assay; settings: Borreliella garinii, isolate G1, 72 h; procedure, shortened: as §1
Staphylococcus aureus = assay: Antimicrobial activity against Staphylococcus aureus ATCC 29213 after 72 hrs by colorimetric assay; settings: ATCC 29213, 72 h
Procedure, shortened: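 Quality-control MIC followed the CLSI method with two changes: BSK medium was used, and the antibiotic-medium preparation was preincubated for 48 h before testing. Tests were run on three different days, and the MIC reported is the median of the three.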

Borrelia = assay: Antimicrobial activity against Borrelia clinical isolate after 72 hrs by colorimetric assay; settings: for MIC90: Borrelia, 72 h; procedure, shortened: as §1

SMILES	MBC (Borrelia spielmanii [1])	MIC (Borrelia spielmanii [1])	MBC (Borrelia spielmanii [2])	MIC (Borrelia spielmanii [2])	MBC (Borrelia spielmanii [3])	MIC (Borrelia spielmanii [3])	MBC (Borrelia spielmanii [4])	MIC (Borrelia spielmanii [4])	MBC (Borrelia spielmanii [5])	MIC (Borrelia spielmanii [5])	MBC (Borrelia spielmanii [6])	MIC (Borrelia spielmanii [6])	MBC (Borrelia spielmanii [7])	MIC (Borrelia spielmanii [7])	MBC [8]	MIC [8]	MBC (Borrelia spielmanii [9])	MIC (Borrelia spielmanii [9])	MBC (Borrelia spielmanii [10])	MIC (Borrelia spielmanii [10])	other results
CC[C@H]1OC(=O)[C@H](C)[C@@H](O[C@H]2C[C@@](C)(OC)[C@@H](O)[C@H](C)O2)[C@H](C)[C@@H](O[C@@H]2O[C@H](C)C[C@H](N(C)C)[C@H]2O)[C@](C)(OC)C[C@@H](C)C(=O)[C@H](C)[C@@H](O)[C@]1(C)O [CLARITHROMYCIN]	1 mg/L (≈ 1.34 µM)	0.0079 mg/L (≈ 0.0106 µM)	1 mg/L (≈ 1.34 µM)	0.0019 mg/L (≈ 0.00254 µM)	1 mg/L (≈ 1.34 µM)	0.0019 mg/L (≈ 0.00254 µM)	0.5 mg/L (≈ 0.668 µM)	0.0019 mg/L (≈ 0.00254 µM)	0.5 mg/L (≈ 0.668 µM)	0.0039 mg/L (≈ 0.00521 µM)	1 mg/L (≈ 1.34 µM)	0.0019 mg/L (≈ 0.00254 µM)	0.5 mg/L (≈ 0.668 µM)	0.0019 mg/L (≈ 0.00254 µM)	1 mg/L (≈ 1.34 µM)	0.0039 mg/L (≈ 0.00521 µM)	0.5 mg/L (≈ 0.668 µM)	0.0079 mg/L (≈ 0.0106 µM)	1 mg/L (≈ 1.34 µM)	0.0079 mg/L (≈ 0.0106 µM)	MBC [11]: 2 mg/L (≈ 2.67 µM); MIC [11]: 0.0079 mg/L (≈ 0.0106 µM); MBC (Borrelia burgdorferi): 4 mg/L (≈ 5.35 µM); MIC (Borrelia burgdorferi): 0.0039 mg/L (≈ 0.00521 µM); MBC (Borrelia afzelii [12]): 1 mg/L (≈ 1.34 µM); MIC (Borrelia afzelii [12]): 0.0039 mg/L (≈ 0.00521 µM); MBC (Borrelia afzelii [13]): 0.5 mg/L (≈ 0.668 µM); MIC (Borrelia afzelii [13]): 0.0079 mg/L (≈ 0.0106 µM); MBC (Borrelia afzelii [14]): 1 mg/L (≈ 1.34 µM); MIC (Borrelia afzelii [14]): 0.0039 mg/L (≈ 0.00521 µM); MBC (Borrelia garinii [15]): 2 mg/L (≈ 2.67 µM); MIC (Borrelia garinii [15]): 0.0079 mg/L (≈ 0.0106 µM); MBC (Borrelia garinii [16]): 1 mg/L (≈ 1.34 µM); MIC (Borrelia garinii [16]): 0.0039 mg/L (≈ 0.00521 µM); MBC (Borrelia garinii [17]): 1 mg/L (≈ 1.34 µM); MIC (Borrelia garinii [17]): 0.0019 mg/L (≈ 0.00254 µM); MIC (Staphylococcus aureus): 0.063 mg/L (≈ 0.0842 µM); MBC90 (Borrelia): 1 mg/L (≈ 1.34 µM); MIC90 (Borrelia): 0.0079 mg/L (≈ 0.0106 µM)
C[C@H]1c2cccc(O)c2C(=O)C2=C(O)[C@]3(O)C(=O)C(C(N)=O)=C(O)[C@@H](N(C)C)[C@@H]3[C@@H](O)[C@@H]21.O [DOXYCYCLINE]	16 mg/L	0.5 mg/L	8 mg/L	0.125 mg/L	16 mg/L	0.125 mg/L	16 mg/L	0.0625 mg/L	8 mg/L	0.125 mg/L	8 mg/L	0.0625 mg/L	8 mg/L	0.125 mg/L	16 mg/L	0.125 mg/L	16 mg/L	0.25 mg/L	8 mg/L	0.125 mg/L	MBC [11]: 16 mg/L; MIC [11]: 0.25 mg/L; MBC (Borrelia burgdorferi): 32 mg/L; MIC (Borrelia burgdorferi): 0.125 mg/L; MBC (Borrelia afzelii [12]): 4 mg/L; MIC (Borrelia afzelii [12]): 0.125 mg/L; MBC (Borrelia afzelii [13]): 2 mg/L; MIC (Borrelia afzelii [13]): 0.25 mg/L; MBC (Borrelia afzelii [14]): 4 mg/L; MIC (Borrelia afzelii [14]): 0.125 mg/L; MBC (Borrelia garinii [15]): 32 mg/L; MIC (Borrelia garinii [15]): 0.25 mg/L; MBC (Borrelia garinii [16]): 16 mg/L; MIC (Borrelia garinii [16]): 0.25 mg/L; MBC (Borrelia garinii [17]): 16 mg/L; MIC (Borrelia garinii [17]): 0.125 mg/L; MIC (Staphylococcus aureus): 0.25 mg/L; MBC90 (Borrelia): 16 mg/L; MIC90 (Borrelia): 0.25 mg/L
CC[C@H]1OC(=O)[C@H](C)[C@@H](O[C@H]2C[C@@](C)(OC)[C@@H](O)[C@H](C)O2)[C@H](C)[C@@H](O[C@@H]2O[C@H](C)C[C@H](N(C)C)[C@H]2O)[C@](C)(O)C[C@@H](C)C(=O)[C@H](C)[C@@H](O)[C@]1(C)O [ERYTHROMYCIN]	2 mg/L (≈ 2.73 µM)	0.0312 mg/L (≈ 0.0425 µM)	2 mg/L (≈ 2.73 µM)	0.0079 mg/L (≈ 0.0108 µM)	4 mg/L (≈ 5.45 µM)	0.0156 mg/L (≈ 0.0213 µM)	2 mg/L (≈ 2.73 µM)	0.0079 mg/L (≈ 0.0108 µM)	1 mg/L (≈ 1.36 µM)	0.0156 mg/L (≈ 0.0213 µM)	2 mg/L (≈ 2.73 µM)	0.0079 mg/L (≈ 0.0108 µM)	1 mg/L (≈ 1.36 µM)	0.0079 mg/L (≈ 0.0108 µM)	2 mg/L (≈ 2.73 µM)	0.0156 mg/L (≈ 0.0213 µM)	1 mg/L (≈ 1.36 µM)	0.0312 mg/L (≈ 0.0425 µM)	2 mg/L (≈ 2.73 µM)	0.0312 mg/L (≈ 0.0425 µM)	MBC [11]: 4 mg/L (≈ 5.45 µM); MIC [11]: 0.0312 mg/L (≈ 0.0425 µM); MBC (Borrelia burgdorferi): 4 mg/L (≈ 5.45 µM); MIC (Borrelia burgdorferi): 0.0312 mg/L (≈ 0.0425 µM); MBC (Borrelia afzelii [12]): 2 mg/L (≈ 2.73 µM); MIC (Borrelia afzelii [12]): 0.0312 mg/L (≈ 0.0425 µM); MBC (Borrelia afzelii [13]): 2 mg/L (≈ 2.73 µM); MIC (Borrelia afzelii [13]): 0.0312 mg/L (≈ 0.0425 µM); MBC (Borrelia afzelii [14]): 2 mg/L (≈ 2.73 µM); MIC (Borrelia afzelii [14]): 0.0156 mg/L (≈ 0.0213 µM); MBC (Borrelia garinii [15]): 4 mg/L (≈ 5.45 µM); MIC (Borrelia garinii [15]): 0.0312 mg/L (≈ 0.0425 µM); MBC (Borrelia garinii [16]): 4 mg/L (≈ 5.45 µM); MIC (Borrelia garinii [16]): 0.0312 mg/L (≈ 0.0425 µM); MBC (Borrelia garinii [17]): 4 mg/L (≈ 5.45 µM); MIC (Borrelia garinii [17]): 0.0156 mg/L (≈ 0.0213 µM); MIC (Staphylococcus aureus): 0.25 mg/L (≈ 0.341 µM); MBC90 (Borrelia): 4 mg/L (≈ 5.45 µM); MIC90 (Borrelia): 0.0312 mg/L (≈ 0.0425 µM)
